Assay results from ChEMBL document CHEMBL1127461, “Synthesis of new acyclic pyrimidine nucleoside analogs as potential antiviral drugs” (J Med Chem, 1994).

Key:
Human alphaherpesvirus 1 [1] = experiment: In Vitro antiviral activity against HSV-1 at 0.5 ug/mL concentration; format: functional
Method in brief: (§1)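 Mouse embryo cell cultures infected with HSV-1 were exposed to compound at 0.05, 0.5, 5, 50 and 500 μg/mL for 3 days. Infected cultures were then inspected macro- and microscopically, and reduction or inhibition of virus-induced cell destruction was scored. Aciclovir, 5-ethyldeoxyuridine and PMEG served as reference drugs.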

Human alphaherpesvirus 1 [2] = experiment: In Vitro antiviral activity against HSV-1 at 50 ug/mL concentration; format: functional; method in brief: as §1
Human alphaherpesvirus 1 [3] = experiment: In Vitro antiviral activity against HSV-1 at 0.05 ug/mL concentration; format: functional; method in brief: as §1
Human alphaherpesvirus 1 [4] = experiment: In Vitro antiviral activity against HSV-1 at 500 ug/mL concentration; format: functional; method in brief: as §1
[5] = In Vitro cytotoxicity against HSV-1 at 5 ug/mL concentration; format: organism-based; conditions: human alphaherpesvirus 1, in vitro
Method in brief: (§2)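 Uninfected mouse embryo cell cultures were exposed to compound at 0.05, 0.5, 5, 50 and 500 μg/mL for 3 days. Cultures were then examined macro- and microscopically, and growth inhibition or disruption of the cells was taken as cytotoxicity.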

Human alphaherpesvirus 1 [6] = experiment: In Vitro antiviral activity against HSV-1 at 5 ug/mL concentration; format: functional; method in brief: as §1
[7] = In Vitro cytotoxicity […] at 500 ug/mL concentration; format: organism-based; method in brief: as §2
[8] = In Vitro cytotoxicity […] at 50 ug/mL concentration; format: organism-based; method in brief: as §2

SMILES	inhibition at 0.5 µg/mL (Human alphaherpesvirus 1 [1])	inhibition at 50 µg/mL (Human alphaherpesvirus 1 [2])	inhibition at 0.05 µg/mL (Human alphaherpesvirus 1 [3])	inhibition at 500 µg/mL (Human alphaherpesvirus 1 [4])	inhibition at 5 ug/mL [5]	inhibition at 5 µg/mL (Human alphaherpesvirus 1 [6])	inhibition at 500 ug/mL [7]	inhibition at 50 ug/mL [8]
Nc1nc(Cl)cc(NCCCCO)n1	0%	0%	0%	0%	0%	0%	50%	0%
OCCCCNc1cc(O)nc(O)n1	0%	0%	0%	0%	0%	0%	25%	0%
OCCCCNc1nc(O)nc(O)c1I	0%	0%	0%	0%	0%	0%	100%	100%
CCc1cn([C@H]2C[C@H](O)[C@@H](CO)O2)c(=O)[nH]c1=O [EDOXUDINE]	25%	100%	0%	100%	0%	100%	0%	0%
Nc1nc(O)c2ncn(COCCP(=O)(O)O)c2n1	100%	–	100%	–	–	–	–	–
Nc1nc(O)c([N+](=O)[O-])c(NCCOCP(=O)(O)O)n1	0%	0%	0%	0%	0%	0%	0%	0%
Nc1nc(O)c(N)c(NCCOCP(=O)(O)O)n1	100%	–	50%	–	–	100%	75%	–
Nc1nc(O)c([N+](=O)[O-])c(NCCCCO)n1	0%	0%	0%	0%	0%	0%	100%	0%
O=[N+]([O-])c1c(O)nc(O)nc1NCCCCO	0%	0%	0%	0%	0%	0%	0%	0%
Nc1nc2c(ncn2COCCO)c(=O)[nH]1 [ACYCLOVIR]	100%	100%	100%	100%	0%	100%	0%	0%
Nc1nc(O)cc(NCCCCO)n1	0%	0%	0%	0%	0%	0%	0%	0%
